ChEMBL document CHEMBL2346606, “Inhibitors of the TAM subfamily of tyrosine kinases: synthesis and biological evaluation” (Eur J Med Chem, 2013)

Tests used:
[1] = molecular target: T1, Tyrosine-protein kinase receptor TYRO3 (Homo sapiens) (UniProt Q06418); test: Inhibition of TYRO3 (unknown origin) at 200 nM relative to control
T1 sequence (whole entry): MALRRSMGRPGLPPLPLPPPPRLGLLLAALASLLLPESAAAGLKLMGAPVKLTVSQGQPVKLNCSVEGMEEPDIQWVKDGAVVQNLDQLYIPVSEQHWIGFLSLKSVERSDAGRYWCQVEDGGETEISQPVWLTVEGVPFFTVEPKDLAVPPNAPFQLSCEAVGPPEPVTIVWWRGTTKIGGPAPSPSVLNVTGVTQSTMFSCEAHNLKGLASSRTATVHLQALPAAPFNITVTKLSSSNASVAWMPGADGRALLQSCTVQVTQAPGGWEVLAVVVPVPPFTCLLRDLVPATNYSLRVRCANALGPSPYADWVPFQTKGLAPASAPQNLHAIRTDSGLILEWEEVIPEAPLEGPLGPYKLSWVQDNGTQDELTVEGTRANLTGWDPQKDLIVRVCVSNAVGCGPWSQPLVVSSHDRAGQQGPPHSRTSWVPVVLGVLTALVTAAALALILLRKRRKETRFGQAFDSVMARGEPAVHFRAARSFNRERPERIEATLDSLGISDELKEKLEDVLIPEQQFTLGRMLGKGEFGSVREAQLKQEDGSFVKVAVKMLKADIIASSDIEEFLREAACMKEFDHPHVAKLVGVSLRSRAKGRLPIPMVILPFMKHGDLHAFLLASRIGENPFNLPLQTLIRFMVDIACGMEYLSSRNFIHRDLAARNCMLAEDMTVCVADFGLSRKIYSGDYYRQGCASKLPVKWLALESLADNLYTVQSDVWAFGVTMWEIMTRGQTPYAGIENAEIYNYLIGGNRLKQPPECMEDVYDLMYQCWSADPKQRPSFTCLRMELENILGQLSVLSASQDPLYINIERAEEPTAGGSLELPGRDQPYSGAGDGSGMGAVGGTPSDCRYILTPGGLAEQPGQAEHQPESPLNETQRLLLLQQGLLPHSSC

[2] = molecular target: T2, Tyrosine-protein kinase Mer (Homo sapiens) (UniProt Q12866); test: Inhibition of MER (unknown origin) at 200 nM relative to control
T2 sequence (whole entry): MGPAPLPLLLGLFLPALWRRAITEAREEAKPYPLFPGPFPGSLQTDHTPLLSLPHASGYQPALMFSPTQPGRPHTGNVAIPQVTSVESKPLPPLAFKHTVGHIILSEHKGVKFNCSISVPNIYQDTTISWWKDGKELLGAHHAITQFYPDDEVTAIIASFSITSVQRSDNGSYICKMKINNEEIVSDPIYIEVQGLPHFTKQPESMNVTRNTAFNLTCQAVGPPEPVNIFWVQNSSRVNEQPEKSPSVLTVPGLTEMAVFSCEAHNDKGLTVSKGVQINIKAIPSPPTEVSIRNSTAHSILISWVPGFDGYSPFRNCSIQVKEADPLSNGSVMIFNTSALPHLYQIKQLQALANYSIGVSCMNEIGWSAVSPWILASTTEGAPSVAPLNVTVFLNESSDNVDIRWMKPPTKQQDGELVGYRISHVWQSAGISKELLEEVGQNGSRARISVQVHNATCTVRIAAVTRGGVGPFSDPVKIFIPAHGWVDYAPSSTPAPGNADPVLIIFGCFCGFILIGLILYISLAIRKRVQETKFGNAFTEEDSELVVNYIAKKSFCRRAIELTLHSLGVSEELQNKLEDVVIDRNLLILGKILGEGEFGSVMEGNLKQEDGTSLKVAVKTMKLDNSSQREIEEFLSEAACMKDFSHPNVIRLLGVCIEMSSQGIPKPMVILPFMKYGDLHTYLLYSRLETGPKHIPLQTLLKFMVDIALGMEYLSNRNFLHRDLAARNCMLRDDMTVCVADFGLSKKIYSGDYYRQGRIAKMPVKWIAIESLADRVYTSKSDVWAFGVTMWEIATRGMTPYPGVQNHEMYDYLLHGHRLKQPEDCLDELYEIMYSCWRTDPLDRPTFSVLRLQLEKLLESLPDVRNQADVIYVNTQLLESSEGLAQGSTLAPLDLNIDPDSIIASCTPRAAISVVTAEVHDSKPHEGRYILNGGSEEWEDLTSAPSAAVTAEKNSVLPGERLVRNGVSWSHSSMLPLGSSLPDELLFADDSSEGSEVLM

MCF7 = test: Growth inhibition of human MCF7 cells at 10 uM after 72 hrs by […] assay relative to control; type: functional; settings: MCF7, 72 h, read-out: GI
How it was run: (§1)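 HT29, MCF7 and PC-3 cells were grown in RPMI, plated, and treated 24 h later with compound in DMSO at 10^-5 M (DMSO controls, 1% final). After 72 h exposure, MTS reagent was added for 3 h at 37 °C and absorbance read at 490 nm. Proliferation inhibition = [1 − OD treated/OD control] × 100, triplicate experiments.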

[3] = molecular target: T3, Tyrosine-protein kinase receptor TYRO3 (Homo sapiens, UniProt Q06418); test: Binding affinity to TYRO3 (unknown origin) after 1 hr
T3 sequence (Q06418 whole entry): T1 sequence (whole entry)

[4] = Growth inhibition of African green monkey Vero cells at 10 uM after 72 hrs by […] assay relative to control; type: cell-based; settings: chlorocebus sabaeus, read-out: GI
How it was run: (§2)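 KB and Vero cells were grown in D-MEM with 10% FCS and antibiotics under 5% CO2, plated, then dosed 24 h later at 10^-5 M from DMSO (controls 1% DMSO). After 72 h, MTS was added for 3 h at 37 °C and A490 read. Inhibition = (1 − OD treated/OD control) × 100, in triplicate.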

KB = test: Growth inhibition of human KB cells at 10 uM after 72 hrs by […] relative to control; type: functional; settings: read-out: GI; how it was run: as §2
[5] = molecular target: T4, Tyrosine-protein kinase ABL1 (Homo sapiens, UniProt P00519); test: Binding affinity to non phosphorylated ABL1 (unknown origin) after 1 hr
[6] = molecular target: T4, Tyrosine-protein kinase ABL1; test: Binding affinity to phosphorylated ABL1 (unknown origin) after 1 hr
PC-3 = test: Growth inhibition of human PC3 cells at 10 uM after 72 hrs by […] assay relative to control; type: functional; settings: PC-3, 72 h, read-out: GI; how it was run: as §1
HT-29 = test: Growth inhibition of human HT-29 cells at 10 uM after 72 hrs by […] assay relative to control; type: functional; settings: HT-29, 72 h, read-out: GI; how it was run: as §1
[7] = molecular target: Hepatocyte growth factor receptor (Homo sapiens, UniProt P08581); test: Binding affinity to MET (unknown origin) after 1 hr
[8] = molecular target: T5, Tyrosine-protein kinase Mer (Homo sapiens, UniProt Q12866); test: Binding affinity to MER (unknown origin) after 1 hr
T5 sequence (Q12866 whole entry): T2 sequence (whole entry)

[9] = molecular target: T6, Tyrosine-protein kinase receptor UFO (Homo sapiens, UniProt P30530); test: Binding affinity to AXL (unknown origin) after 1 hr
T6 sequence (P30530 whole entry): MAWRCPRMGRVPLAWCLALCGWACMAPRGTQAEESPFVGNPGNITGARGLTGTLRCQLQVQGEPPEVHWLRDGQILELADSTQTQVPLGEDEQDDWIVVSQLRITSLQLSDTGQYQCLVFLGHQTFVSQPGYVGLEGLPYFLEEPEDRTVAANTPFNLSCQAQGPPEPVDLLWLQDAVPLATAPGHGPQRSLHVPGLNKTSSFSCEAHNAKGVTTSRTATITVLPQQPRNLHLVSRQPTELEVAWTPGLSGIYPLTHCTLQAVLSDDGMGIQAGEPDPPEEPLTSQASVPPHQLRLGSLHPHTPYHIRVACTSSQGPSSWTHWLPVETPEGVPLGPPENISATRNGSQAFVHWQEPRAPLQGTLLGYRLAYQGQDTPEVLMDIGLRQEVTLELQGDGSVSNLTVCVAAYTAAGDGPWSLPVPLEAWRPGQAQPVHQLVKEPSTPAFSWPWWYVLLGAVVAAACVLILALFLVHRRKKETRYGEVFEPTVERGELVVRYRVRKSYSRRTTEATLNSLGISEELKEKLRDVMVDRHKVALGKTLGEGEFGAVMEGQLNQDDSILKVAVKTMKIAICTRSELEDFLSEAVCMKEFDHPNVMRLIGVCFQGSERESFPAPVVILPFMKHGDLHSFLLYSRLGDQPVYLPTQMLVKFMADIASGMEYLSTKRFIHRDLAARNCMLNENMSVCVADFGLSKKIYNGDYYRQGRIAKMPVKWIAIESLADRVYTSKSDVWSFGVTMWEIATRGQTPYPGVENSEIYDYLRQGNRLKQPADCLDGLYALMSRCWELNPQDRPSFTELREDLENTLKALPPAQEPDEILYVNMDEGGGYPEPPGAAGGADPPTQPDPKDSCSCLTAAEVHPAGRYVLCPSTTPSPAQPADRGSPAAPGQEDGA

Chain of Hepatocyte growth factor receptor (P08581 whole entry): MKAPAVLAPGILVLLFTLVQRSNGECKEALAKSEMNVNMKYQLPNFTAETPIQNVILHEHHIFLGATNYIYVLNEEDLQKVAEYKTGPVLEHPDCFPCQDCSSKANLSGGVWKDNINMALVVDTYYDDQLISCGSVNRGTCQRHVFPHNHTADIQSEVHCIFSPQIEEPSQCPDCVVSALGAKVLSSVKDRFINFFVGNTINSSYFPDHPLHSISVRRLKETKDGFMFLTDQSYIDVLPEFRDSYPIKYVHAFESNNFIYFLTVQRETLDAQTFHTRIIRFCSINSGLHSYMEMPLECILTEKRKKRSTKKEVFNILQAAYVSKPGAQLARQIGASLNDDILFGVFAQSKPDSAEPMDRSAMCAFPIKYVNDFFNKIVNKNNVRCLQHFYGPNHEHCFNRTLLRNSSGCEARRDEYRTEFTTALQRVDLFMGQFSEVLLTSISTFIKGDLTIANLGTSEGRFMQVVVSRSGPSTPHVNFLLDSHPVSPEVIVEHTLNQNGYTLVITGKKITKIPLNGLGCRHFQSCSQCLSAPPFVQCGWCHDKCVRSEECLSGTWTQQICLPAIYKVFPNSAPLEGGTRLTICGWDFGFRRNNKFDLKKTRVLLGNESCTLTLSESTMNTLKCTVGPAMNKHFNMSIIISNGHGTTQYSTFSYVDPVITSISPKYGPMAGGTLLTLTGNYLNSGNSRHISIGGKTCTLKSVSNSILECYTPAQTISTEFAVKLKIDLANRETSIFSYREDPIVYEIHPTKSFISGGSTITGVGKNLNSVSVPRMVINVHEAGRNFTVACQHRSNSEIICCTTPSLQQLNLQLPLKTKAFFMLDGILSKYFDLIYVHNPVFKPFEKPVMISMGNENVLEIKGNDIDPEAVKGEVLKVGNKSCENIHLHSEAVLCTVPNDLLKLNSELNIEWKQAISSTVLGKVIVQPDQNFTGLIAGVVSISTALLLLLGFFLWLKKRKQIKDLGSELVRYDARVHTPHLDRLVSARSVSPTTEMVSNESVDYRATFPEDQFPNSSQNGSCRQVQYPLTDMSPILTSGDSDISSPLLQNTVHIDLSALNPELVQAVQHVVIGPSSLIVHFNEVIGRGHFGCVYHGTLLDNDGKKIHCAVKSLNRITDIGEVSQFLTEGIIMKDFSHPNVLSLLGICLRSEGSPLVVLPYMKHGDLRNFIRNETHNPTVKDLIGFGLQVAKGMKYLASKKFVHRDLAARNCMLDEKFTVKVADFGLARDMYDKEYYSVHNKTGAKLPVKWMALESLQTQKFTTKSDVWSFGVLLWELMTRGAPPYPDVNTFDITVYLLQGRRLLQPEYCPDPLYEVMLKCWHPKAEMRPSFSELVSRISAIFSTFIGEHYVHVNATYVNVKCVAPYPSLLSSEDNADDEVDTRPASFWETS
T4 sequence (P00519 whole entry): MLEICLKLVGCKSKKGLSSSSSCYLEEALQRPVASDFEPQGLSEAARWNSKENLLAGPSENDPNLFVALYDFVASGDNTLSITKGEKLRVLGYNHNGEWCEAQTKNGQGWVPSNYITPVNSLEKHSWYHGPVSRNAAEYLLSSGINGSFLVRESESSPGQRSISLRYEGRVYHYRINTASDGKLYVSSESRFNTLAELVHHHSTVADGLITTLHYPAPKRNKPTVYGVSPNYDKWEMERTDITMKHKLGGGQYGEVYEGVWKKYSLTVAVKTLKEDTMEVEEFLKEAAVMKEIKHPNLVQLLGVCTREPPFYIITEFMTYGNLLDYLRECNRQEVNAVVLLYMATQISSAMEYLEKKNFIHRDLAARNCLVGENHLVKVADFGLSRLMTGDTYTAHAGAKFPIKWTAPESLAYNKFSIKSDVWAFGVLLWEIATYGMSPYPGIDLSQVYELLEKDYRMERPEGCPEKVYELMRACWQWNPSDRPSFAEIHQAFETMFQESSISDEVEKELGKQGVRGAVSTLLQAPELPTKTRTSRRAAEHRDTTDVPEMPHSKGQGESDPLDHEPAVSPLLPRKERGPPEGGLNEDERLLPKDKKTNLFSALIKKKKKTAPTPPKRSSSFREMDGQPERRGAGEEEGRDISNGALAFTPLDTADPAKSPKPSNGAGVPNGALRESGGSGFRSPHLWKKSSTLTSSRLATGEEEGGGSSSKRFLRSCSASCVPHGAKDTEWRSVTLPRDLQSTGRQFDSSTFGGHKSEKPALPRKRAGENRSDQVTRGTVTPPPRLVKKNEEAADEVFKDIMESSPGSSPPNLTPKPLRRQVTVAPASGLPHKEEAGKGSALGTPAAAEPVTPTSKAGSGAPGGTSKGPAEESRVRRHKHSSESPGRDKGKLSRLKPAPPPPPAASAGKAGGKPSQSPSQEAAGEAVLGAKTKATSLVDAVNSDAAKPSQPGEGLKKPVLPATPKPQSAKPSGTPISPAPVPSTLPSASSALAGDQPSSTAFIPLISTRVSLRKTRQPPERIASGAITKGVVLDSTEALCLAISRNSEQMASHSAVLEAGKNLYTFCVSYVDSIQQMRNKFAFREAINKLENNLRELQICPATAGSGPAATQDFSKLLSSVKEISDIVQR

Row | SMILES | inhibition [1] [%] | inhibition [2] [%] | inhibition of growth at 10 µM (MCF7) [%] | Kd [3] [nM] | inhibition at 72 h, 10 µM [4] [%] | inhibition of growth at 10 µM (KB) [%] | Kd [5] [nM] | Kd [6] [nM] | inhibition of growth at 10 µM (PC-3) [%] | inhibition of growth at 10 µM (HT-29) [%] | Kd [7] [nM] | Kd [8] [nM] | Kd [9] [nM]
1 | CC(C)[S+]([O-])c1ccccc1Nc1nc(Nc2ccc(CN3CCN(C)CC3)cc2)ncc1Cl (centres undefined) | > 50 | > 90 | – | – | – | – | – | – | – | – | – | – | –
2 | O=C(Nc1ccc(Oc2ncnc3[nH]cnc23)c(F)c1)c1cccn(-c2cccc(F)c2)c1=O | – | – | < 10 | 900 | < 10 | < 10 | 320 | 3300 | < 10 | < 10 | 440 | – | –
3 | O=C(Nc1ccc(Oc2ncnc3nc[nH]c23)c(F)c1)c1cccn(-c2ccc(F)cc2)c1=O | – | – | < 10 | 200 | < 10 | < 10 | 6600 | 40000 | < 10 | < 10 | 65 | 42 | 39
4 | O=C(Nc1ccc(Oc2ncnc3nc[nH]c23)c(F)c1)c1cccn(-c2ccc(C(F)(F)F)cc2)c1=O | – | – | < 10 | 2900 | < 10 | < 10 | – | – | < 10 | < 10 | 150 | – | –
5 | CCN(CC)CCNC(=O)c1c(C)[nH]c(/C=C2\C(=O)Nc3ccc(F)cc32)c1C [SUNITINIB] | – | – | < 10 | – | < 10 | < 10 | – | – | < 10 | < 10 | – | – | –
6 | O=C(Nc1cccc(-c2ncnc3[nH]cnc23)c1)c1cccn(-c2cccc(C(F)(F)F)c2)c1=O | – | – | < 10 | – | < 10 | < 10 | – | – | < 10 | < 10 | – | – | –
7 | Cc1cc(C(=O)Nc2cccc(-c3nc4c(Nc5ccc(F)cc5)ncnc4[nH]3)c2)ccc1Br | – | – | < 10 | – | < 10 | < 10 | – | – | < 10 | < 10 | – | – | –
8 | Cc1cc(C(=O)Nc2cccc(-c3nc4c(Nc5cccc(F)c5)ncnc4[nH]3)c2)ccc1Br | – | – | < 10 | – | < 10 | < 10 | – | – | < 10 | < 10 | – | – | –
9 | COc1ccccc1C(=O)Nc1cccc(-c2nc3c(Nc4cccc(F)c4)ncnc3[nH]2)c1 | – | – | < 10 | – | < 10 | < 10 | – | – | < 10 | < 10 | – | – | –
10 | O=C(Nc1cccc(-c2ncnc3[nH]cnc23)c1)c1ccccc1F | – | – | < 10 | – | < 10 | < 10 | – | – | < 10 | < 10 | – | – | –
11 | COc1cc2c(Nc3ccc(Br)cc3F)ncnc2cc1OCC1CCN(C)CC1 [VANDETANIB] | – | – | < 10 | – | < 10 | < 10 | – | – | < 10 | < 10 | – | – | –
12 | O=C(Nc1cccc(-c2ncnc3[nH]cnc23)c1)c1cccn(-c2ccc(C(F)(F)F)cc2)c1=O | – | – | < 10 | – | < 10 | < 10 | – | – | < 10 | < 10 | – | – | –
